Screening results from PubChem.
Shown are actives, neighbours in structure and some others; about 3.5% of the full set was active somewhere.
pPAFAH inh – inhibitors of human plasma PAF acetylhydrolase (pPAFAH) | Q13093 | inhibition, % at 3.39 µM | AID 463082 | recombinant pPAFAH, FP-rhodamine probe fluorescence polarization | 1.5% of 330,000 active;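 active means inhibition above the mean inhibition across the screen plus 3 SD, cut at about 25% in these data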;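 further: inhibitors block binding of the rhodamine activity-based probe so polarization drops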
Target sequence (Q13093 whole entry, looked up): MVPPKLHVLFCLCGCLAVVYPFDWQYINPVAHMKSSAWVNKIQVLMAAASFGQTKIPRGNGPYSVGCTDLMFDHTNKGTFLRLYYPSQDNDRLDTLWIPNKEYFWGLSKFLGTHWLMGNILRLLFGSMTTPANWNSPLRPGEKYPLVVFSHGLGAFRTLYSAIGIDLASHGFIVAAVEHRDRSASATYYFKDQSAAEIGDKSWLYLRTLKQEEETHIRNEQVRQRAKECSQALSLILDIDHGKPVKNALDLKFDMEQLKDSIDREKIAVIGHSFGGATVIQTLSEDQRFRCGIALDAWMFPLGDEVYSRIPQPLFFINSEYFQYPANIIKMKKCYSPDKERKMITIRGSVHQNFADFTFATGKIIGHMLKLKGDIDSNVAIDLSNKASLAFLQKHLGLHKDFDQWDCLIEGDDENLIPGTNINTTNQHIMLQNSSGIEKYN
PREPL inh – inhibits the human prolyl oligopeptidase-like enzyme | recombinant PREPL, fluorescence polarization activity-based probe | Q4J6C6 | inhibition, % at 5.96 µM | 0.68% of 320,000 active; in the data active means inhibition above about 43%
Apaf1 inhib – inhibitors of human Apaf-1 apoptosome | O14727 | reconstituted apoptosome caspase-3 activity, DEVD-Rh110 fluorescence | inhibition, % at 20 µM | 0.71% of 330,000 active | AID 489030; active means inhibition of at least 40% at 20 µM
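System: reconstituted apoptosome with Apaf-1, cytochrome c, caspase-9, procaspase-3, dATP; Signal: Rh110 fluorescence intensity; Schedule: 30 min compound preincubation, 50 min activation, room temperature; Reagent: cytochrome c trigger plus (Z-DEVD)2-Rh110 caspase-3 substrate.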
PAFAH1B3 FP inh – blocks human PAF acetylhydrolase 1B catalytic subunit 3; Q15102; recombinant PAFAH1B3, FP-rhodamine probe, fluorescence polarization; inhibition, % at 3.39 µM; 0.28% of 340,000 active;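 active means inhibition above the screen-wide average of all tested compounds plus 3 SD, cut at about 25% in these data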
Target sequence (Q15102 whole entry, looked up): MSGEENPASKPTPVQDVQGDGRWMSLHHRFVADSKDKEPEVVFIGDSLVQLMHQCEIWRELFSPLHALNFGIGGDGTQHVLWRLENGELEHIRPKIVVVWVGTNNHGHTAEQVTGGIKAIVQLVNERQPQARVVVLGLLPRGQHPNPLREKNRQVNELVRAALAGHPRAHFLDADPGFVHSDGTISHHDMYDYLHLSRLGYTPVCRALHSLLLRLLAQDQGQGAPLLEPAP
PAFAH1B2 FP inh – PAFAH1B2 (human) inhibition. P68402. inhibition, % at 3.39 µM. 1.2% of 340,000 active. recombinant PAFAH1B2, FP-rhodamine activity probe, fluorescence polarization;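 active means inhibition above the mean of all tested compounds plus 3 SD, cut at about 24% in these data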
PAFAH2 FP inh – inhibitors of human PAFAH2. 0.99% of 340,000 active. recombinant PAFAH2, FP-rhodamine activity probe, fluorescence polarization. inhibition, % at 3.39 µM;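 active means inhibition above the mean over all tested compounds plus 3 SD, cut at about 30% in these data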;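 further: inhibitors block probe labeling of enzyme so polarization drops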
Of the large screens only hits and unclear results are named; the others gave an inactive call.

CCN(CC)c1ccc(/C=N/NS(=O)(=O)c2ccc(C)c([N+](=O)[O-])c2)cc1	none
Oc1ccc(/C=N/N(c2ccccc2)c2ccccc2)cc1O	pPAFAH inh 69
CCCOc1ccc(C(=O)CCC(=O)OCC(=O)Nc2cccc(S(N)(=O)=O)c2)cc1	none (no result: pPAFAH inh, PREPL inh)
Cc1ccc(NS(=O)(=O)c2ccc(CCC(=O)NC3CC3)cc2)cc1	none
O=C(CSCc1ccccc1Cl)Nc1ccc(C(=O)O)cc1	none
C=CC[C@@H](CC(=O)N[C@H](CO)Cc1ccccc1)C(=O)NC[C@@H](OC(=O)[C@@H](CC=C)Cc1ccc(F)cc1)c1ccccc1	none
CCOC(=O)c1cnn(-c2cc(C(C)(C)C)nc3c(-c4ccccc4)c(C)nn23)c1N	none
O=C(COC(=O)c1ccccc1Sc1ccc(C(F)(F)F)cc1[N+](=O)[O-])NC(=O)NC1CCCC1	Apaf1 inhib 40
O=C(N/C=C/n1cnc2cc(C(F)(F)F)ccc21)c1ccccc1F	none
Clc1ccc(SCCn2ccnc2)cc1	PAFAH1B2 FP inh 35
CCc1nn(CCCC(=O)NCc2ccccc2Br)c(=O)c2cc3occc3n12	Apaf1 inhib 46
O=C(O)CC/C(=C\c1ccccc1[N+](=O)[O-])c1nc2ccccc2s1	none
Cc1ccc(N=C2NC(=O)CS2)cc1	none
CCC(=O)N(Cc1ccco1)Cc1cc2cc3c(cc2[nH]c1=O)OCO3	none
O=C(CCC(=O)N1CCSc2ccccc21)NCc1ccc(Cl)cc1	PAFAH1B2 FP inh 25
COc1cccc(NC(=O)CN(C)C(=O)c2cccc(NS(=O)(=O)c3ccc(Br)cc3)c2)c1	PAFAH1B2 FP inh 30 (no result: pPAFAH inh, PREPL inh, Apaf1 inhib)
Cc1cc(C)nc(SCC(=O)N/N=C/c2cccn2-c2ccc(O)cc2)n1	PAFAH1B2 FP inh 28
O=C(Nc1nnc(SCc2ccc(F)cc2)s1)C1CC(=O)N(c2ccc3c(c2)OCCO3)C1 (centres undefined)	pPAFAH inh 26.0
COc1ccc(CCNC(=O)C2CCN(S(=O)(=O)N3CCC(C)CC3)CC2)cc1OC	none
O=C1Nc2ccccc2C1=Nc1cccc([N+](=O)[O-])c1	none
COc1ccccc1NC(=S)NCCc1ccc(Cl)cc1	PAFAH1B2 FP inh 34
Cc1ccc(N/N=C(/Sc2nnnn2-c2ccccc2)C(=O)c2ccccc2)cc1	PAFAH1B2 FP inh 27
COc1ccc(NS(=O)(=O)c2ccc(C)c(C(=O)N(C)Cc3ccc(C)cc3)c2)cc1	pPAFAH inh 28
CCOC(=O)c1ccc(Oc2cc(C)nc(Cl)n2)cc1	none
CC(N=C1NC(C)(C)Cc2ccccc21)C(=O)O (centres undefined)	none
Cc1ccc(S(=O)(=O)N2CCCC2CNC(=O)c2ccc3c(c2)OCO3)cc1 (centres undefined)	none
CCCCN(C(=O)c1cccc(-n2cccc2)c1)c1c(N)n(Cc2ccccc2)c(=O)[nH]c1=O	pPAFAH inh 33.2
Cn1c2ccccc2c2cc(/C=N/NC(=O)c3ccc(N)cc3)ccc21	pPAFAH inh 31
CN(C)S(=O)(=O)N(CC(=O)N1CCN(Cc2ccccc2)CC1)c1ccccc1	none
COc1ccc(-n2cc(-c3ccccc3)c3c(NCCOCCO)ncnc32)cc1	pPAFAH inh 28.2
COc1ccc(OCCCC(=O)OCC(=O)NNC(=O)c2ccc([N+](=O)[O-])cc2)cc1	none
CCN(C(=O)c1cccs1)C1CCS(=O)(=O)C1 (centres undefined)	none (no result: pPAFAH inh, PREPL inh)
O=C1NN(c2ccccc2)C(=O)/C1=C\c1ccc(-c2cc([N+](=O)[O-])ccc2O)o1	PAFAH1B3 FP inh 33, PAFAH2 FP inh 30 (no result: pPAFAH inh, PREPL inh)
CC1CCCC(NC(=O)c2cccc(S(=O)(=O)NCc3ccccc3)c2)C1C (centres undefined)	PAFAH1B2 FP inh 30
CCCC[C@@H]1C=C(C(=O)O)[C@H](c2ccc(C)cc2)N1S(=O)(=O)c1ccc(C)cc1	none
CC(C)Sc1oc(-c2ccco2)nc1S(=O)(=O)c1ccc(F)cc1	pPAFAH inh 26
Cc1ccc(S(=O)(=O)c2nc(S(=O)(=O)c3ccc(C)cc3)c(N3CCN(CCO)CC3)s2)cc1	pPAFAH inh 26
Cc1nn(-c2ccc(F)cc2)c2nc(N)c(C#N)c(-c3cccs3)c12	none
COCCNC(=O)CCc1ccc(S(=O)(=O)Nc2ccc(C)cc2)cc1	pPAFAH inh 25
O=C(Nc1ccc(SC(F)F)cc1)c1cc(-c2ccncc2)nc2ccccc12	none
C[C@@H]1COC(=O)[C@H](Cc2ccc(F)cc2)C/C=C\C[C@@H](CC(=O)NCCO)C(=O)N1	PAFAH1B2 FP inh 33
CC(C)c1ccc(NC(=S)Nc2cccc3ccccc23)cc1	Apaf1 inhib 84
CC(=O)NC(=O)COC(=O)c1ccc2ncsc2c1	none
Cc1ccc(CNC(=O)CCSCc2ccc(C)cc2)cc1	none
Cc1ccc(CSCCC(=O)NCCc2ccc(Cl)cc2)cc1	none
O=C(CCC(=O)N1CCSc2ccccc21)NCc1ccccc1	none
CCCCNc1c(-c2cccc(-c3cc(C(C)=O)cs3)c2)nc2cc(C)ccn12	pPAFAH inh 33
COC(=O)c1cc(OC)c(OC)cc1NC(=S)Nc1cccc(Cl)c1	none
Cc1noc(/C=C/N(C)C)c1S(=O)(=O)N1CCC(C(=O)NC(C)(C)C)CC1	none
N#C/C(=C\c1coc2ccc(O)cc2c1=O)C(=O)Nc1nc2ccccc2s1	pPAFAH inh 33
O=C1/C(=C\c2ccco2)SC(=S)N1c1ccc(O)cc1	pPAFAH inh 34
O=C1c2cccc3cccc(c23)C(=O)N1Cc1ccccc1	none
O=C1N[C@H](Cc2ccccc2)COC(=O)[C@H](Cc2ccc(F)cc2)C/C=C\C[C@@H]1CC(=O)N(CCO)Cc1ccccc1	none
CCOC(=O)c1c(-c2ccc(C)o2)csc1NC(=O)CN1CCCCC1	none
Cn1c(=O)n(CCCOc2ccc(Br)cc2)c2ccccc21	pPAFAH inh 32.4
Fc1ccc(-c2cc(C(F)(F)C(F)F)[nH]n2)cc1	pPAFAH inh 25 (no result: PAFAH1B3 FP inh, PAFAH1B2 FP inh, PAFAH2 FP inh)
CCCCC/C=C\C/C=C\C/C=C\C/C=C\CCCC(=O)O	pPAFAH inh 47 (no result: Apaf1 inhib, PAFAH1B3 FP inh, PAFAH1B2 FP inh, PAFAH2 FP inh)
O=C(CSCc1ccccc1Cl)NNC(=S)Nc1ccccc1	pPAFAH inh 29
CCN1C(=O)[C@@H]2[C@@H](c3ccc(SC4CCCCC4)cc3)N3CCC[C@@]3(C(=O)OC)[C@@H]2C1=O	pPAFAH inh 29
